Data on 2 molecules can be found in ChEMBL document CHEMBL3124926, “Identification of highly efficacious glucocorticoid receptor agonists with a potential for reduced clinical bone side effects” (J Med Chem, 2014).

Holding throughout (assay type): organism-based
Design in all cases: dose 100 mg/kg, route oral
Holding throughout (conditions): in vivo, 840 h

Data set [1] has as its system Mus musculus. Briefly: Toxicity in collagen-induced B10.RIII mouse arthritis model assessed as change in femur cortical thickness at 100 mg/kg, po qd for 35 days relative to 30% cremophor-treated control. The gist of the method: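 Female B10.RIII mice were immunized with porcine type II collagen in complete Freund's adjuvant, enrolled at arthritis onset (10/group), and dosed orally once daily for five weeks in 30% cremophor vehicle. Four paws were scored 1–4 (max 16), as AUC. Serum biomarkers were taken at day 35. Femur cortical thickness was measured by microCT in non-immunized, age-matched mice dosed identically.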

Data set [2] relates to Mus musculus. The data set can be described thus: Toxicity in collagen-induced B10.RIII mouse arthritis model assessed as change in free fatty acid level at 100 mg/kg, po qd for 35 days relative to 1% methylcellulose-treated control. The essentials:
(§1)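 Female B10.RIII mice were immunized at 12–15 weeks with porcine type II collagen emulsified in complete Freund's adjuvant (100 μg intradermal, tail base). Animals were enrolled at first arthritis signs, 10 per group, and dosed orally once daily for five weeks in 1% methylcellulose. Paws were scored 1–4 each (max 16), with AUC taken. Serum was collected at day 35. Femur cortical thickness was measured by microCT in non-immunized, age-matched mice given the same dosing.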

Data set [3] deals with Mus musculus. Briefly: Toxicity in collagen-induced B10.RIII mouse arthritis model assessed as change in body fat at 100 mg/kg, po qd for 35 days relative to 1% methylcellulose-treated control. The gist of the method:
as §1

On to `Cc1ccc(F)cc1C(C)(C)C[C@@](O)(Cc1cc2nnccc2[nH]1)C(F)(F)F`, for which the Activity in the data set on Mus musculus [1] is recorded as -8%.

For `Cc1ccc(F)cc1C(C)(C)C[C@@](O)(Cc1cc2ncncc2[nH]1)C(F)(F)F`, the Activity in the data set with Mus musculus [2] turned out to be 14%; with Mus musculus [3], 32%.
